Results on 25 compounds are retold here after ChEMBL document CHEMBL1146034, “Synthesis, DNA affinity, and antiprotozoal activity of linear dications: Terphenyl diamidines and analogues” (J Med Chem, 2006).

SMILES strings stand for the structures. Active and inactive are the calls of the source. The rule behind the calls is not given here. Some results are limits rather than exact numbers.

Data set [1] concerns Mus musculus. In words: Antiprotozoal activity in mouse infected with Trypanosoma brucei rhodesiense STIB900 measured as survival upto 60 days at 5 mg/kg, ip. It is filed as functional, organism-based. The arrangement: dose 5 mg/kg. The method in brief: (§1)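 Acute mouse model of T. b. rhodesiense STIB900 infection. Compound was given for 4 days, either intraperitoneally or orally, at the stated dose, with untreated infected controls. Read-outs were the number of mice alive and parasite-free at 60 days and the average days of survival.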

Data set [2] deals with Mus musculus. In words: Antiprotozoal activity in mouse infected with Trypanosoma brucei rhodesiense STIB900 measured as average days of survival at 5 mg/kg, ip. It counts as functional. The following applies: route intraperitoneal. The gist of the method: (§2)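 Acute STIB900 mouse model. Dosing ran for 4 days, given ip or po. The read-out was average days of survival post infection. Mice surviving 60 days parasite-free were scored as cures. Untreated infected mice served as controls.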

Data set [3] relates to Mus musculus. As to the kind of experiment: Antiprotozoal activity in mouse infected with Trypanosoma brucei rhodesiense STIB900 measured as survival upto 60 days at 20 mg/kg, ip. It is filed as functional, organism-based. Set-up: dose 20 mg/kg. The gist of the method: as §1
Data set [4] relates to Mus musculus. In words: Antiprotozoal activity in mouse infected with Trypanosoma brucei rhodesiense STIB900 measured as average days of survival at 20 mg/kg, ip. It is filed as functional. Conditions: route intraperitoneal. The gist of the method: as §2
Data set [5] has as its system Mus musculus. As to the kind of experiment: Antiprotozoal activity in mouse infected with Trypanosoma brucei rhodesiense STIB900 measured as average days of survival at 25 mg/kg, po. It counts as functional. The method in brief:
as §2

For the next data set, the system named is Plasmodium falciparum. As to the kind of experiment: Antiprotozoal activity against Plasmodium falciparum K1. It is filed as functional, organism-based. The method in brief: (§3)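 Run in vitro against T. b. rhodesiense strain STIB900 or P. falciparum strain K1. Values are from duplicate determinations.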
Data set [6] in a line: Half life in B6C3F1 mouse liver microsome. It is filed as ADME. Conditions: liver microsomes. The gist of the method:
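Pooled male B6C3F1 mouse liver microsomes (0.5 mg/mL protein) in 100 mM phosphate pH 7.4 with 5 mM MgCl2 and 0.5% DMSO, run in duplicate. After 3 min preincubation at 37 °C, 2 mM NADPH started the reaction. Acetonitrile quench at 0–30 min, then LC-MS/MS (positive MRM). t1/2 = 0.693/slope of ln % parent remaining versus time.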

Data set [7] concerns Mus musculus. As to the kind of experiment: Antiprotozoal activity in mouse infected with Trypanosoma brucei rhodesiense STIB900 measured as survival upto 60 days at 25 mg/kg, po. It is filed as functional, organism-based. Set-up: dose 25 mg/kg. The gist of the method: as §1
Another data set has as its system L6. In words: Cytotoxicity against rat L6 cells. It counts as functional, cell-based.
Data set [8] deals with Trypanosoma brucei rhodesiense. As to the kind of experiment: Antiprotozoal activity against Trypanosoma brucei rhodesiense STIB900. It is filed as functional, organism-based. The method in brief: as §3
The subject of data set [9] is Mus musculus. In words: Antiprotozoal activity in mouse infected with Trypanosoma brucei rhodesiense STIB900 measured as average days of survival at 100 mg/kg, po. The following applies: in vivo. The arrangement: dose 100 mg/kg, route oral. It counts as organism-based. The gist of the method: as §2
Data set [10] concerns Mus musculus. As to the kind of experiment: Antiprotozoal activity in mouse infected with Trypanosoma brucei rhodesiense STIB900 measured as survival upto 60 days at 100 mg/kg, po. It counts as functional, organism-based. Set-up: dose 100 mg/kg. The gist of the method: as §1

With `N=C(N)c1ccc(-c2ccc(-c3ccc(C(=N)N)cc3)o2)cc1` [FURAMIDINE], the outcome in the data set with Mus musculus [1] and in the data set on Mus musculus [3] was inactive. In addition, the Survival was 35.5 days in the data set on Mus musculus [2] and above 52.5 days in the data set on Mus musculus [4].

`CONC(=N)c1ccc(-c2ccc(-c3ccc(C(=N)NOC)cn3)cc2)nc1` registered a Survival with Mus musculus [5] of 12 days. Besides, the IC50 was 1.2 µM in the data set with Plasmodium falciparum, above 158 µM in the data set on L6 and 82.9 µM in [8]. Also, in data set [6], the half-life was above 1.5 h. The result in the data set with Mus musculus [7] was inactive.

Regarding `N=C(N)c1ccc(-c2ccc(-c3ccc(C(=N)N)cc3)c(C(F)(F)F)c2)cc1`, the outcome in the data set with Mus musculus [1] was inactive. Besides, the IC50 turned out to be 0.015 µM with Plasmodium falciparum, 9.4 µM in the data set with L6 and 0.048 µM in [8]. This compound registered a Survival in the data set with Mus musculus [2] of 17.25 days.

Take `N=C(NO)c1ccc(-c2ccc(-c3ccc(/C(N)=N\O)cc3)nc2)cc1`: the IC50 is 7.6 µM in the data set on Plasmodium falciparum, above 184 µM in the data set with L6 and 9.3 µM in data set [8]. The Survival with Mus musculus [9] is above 35.75 days.

On to `N=C(NO)c1ccc(-c2ccc(-c3ccc(/C(N)=N\O)cc3)cc2F)cc1`, for which the Survival in the data set with Mus musculus [5] came to 22.25 days. The IC50 in the data set on Plasmodium falciparum worked out at 0.925 µM; with L6 it was 29.1 µM. Moreover, the outcome in the data set with Mus musculus [7] was inactive.

As to `COc1cc(-c2ccc(C(=N)N)cc2)c(OC)cc1-c1ccc(C(=N)N)cc1`, the figures for the IC50 (in the data set on Plasmodium falciparum; in the data set with L6; in data set [8]) were 0.037 µM, above 100 µM and 0.015 µM, respectively. The Survival in the data set on Mus musculus [2] was above 51.75 days.

Compound `CONC(=N)c1ccc(-c2ccc(-c3ccc(C(=N)NOC)cc3)c(F)c2)cc1` yielded a Survival in the data set with Mus musculus [5] of 37.25 days. Also, the half-inhibitory concentration (IC50) came out at 4.2 µM in the data set on Plasmodium falciparum, 8.5 µM in the data set with L6 and 51.5 µM in data set [8]. This compound also had a half-life in data set [6] above 1.5 h. Also, the outcome in the data set with Mus musculus [7] was inactive.

In the case of `N=C(N)c1ccc(-c2ccc(-c3ccc(C(=N)N)cc3)cc2)cc1`, the IC50 in the data set with Plasmodium falciparum is 0.001 µM; in [8], 0.005 µM. In addition, the Survival with Mus musculus [4] was above 47.75 days.

For the compound `N=C(N)c1ccc(-c2ccc(-c3ccc(C(=N)N)cc3)c(F)c2)cc1`, the outcome in the data set with Mus musculus [1] was inactive. For the same compound, the values for the IC50 (with Plasmodium falciparum; in data set [8]) were 0.001 µM and 0.002 µM, respectively. Also, the Survival in the data set on Mus musculus [2] was above 51.75 days.

Take `N=C(N)c1ccc(-c2ccc(-c3ccc(C(=N)N)cc3)nc2)cc1`: the results for the IC50 (in the data set with Plasmodium falciparum; in data set [8]) were 0.01 µM and 0.002 µM, respectively. The Survival in the data set with Mus musculus [2] is above 42 days; in the data set on Mus musculus [4], above 60 days. Besides, the result in the data set on Mus musculus [3] was Active.

Turning to `N=C(N)c1ccc(-c2ccc(-c3ccc(C(=N)N)cn3)cc2)nc1`, the IC50 in the data set on Plasmodium falciparum stood at 0.01 µM; in data set [8], 0.047 µM. Besides, in the data set with Mus musculus [2], the Survival is above 60 days.

The compound `CONC(=N)c1ccc(-c2ccc(-c3ccc(C(=N)NOC)cc3)c(C(F)(F)F)c2)cc1` displayed a Survival in the data set with Mus musculus [5] of 7.25 days. For the same compound, the half-maximal inhibitory concentration (IC50) in the data set on Plasmodium falciparum was found to be 3.8 µM; with L6, 42.2 µM; in data set [8], 36.9 µM. Besides, in the data set on Mus musculus [7], the result was inactive.

In the data set on Mus musculus [5], `N=C(NO)c1ccc(-c2ccc(-c3ccc(/C(N)=N/O)cc3)cc2)o1` yielded a Survival of 16 days. Besides, the IC50 is 6.6 µM in the data set on Plasmodium falciparum and 67 µM in data set [8]. Moreover, the outcome in the data set on Mus musculus [7] was inactive.

With `CONC(=N)c1ccc(-c2ccc(-c3ccc(C(=N)NOC)cc3)o2)cc1` [PAFURAMIDINE], the Survival in the data set with Mus musculus [5] is above 60 days. In [6], this compound returned a half-life below 0.25 h.

Turning to `N=C(NO)c1ccc(-c2ccc(-c3ccc(/C(N)=N\O)cc3)cc2)cc1`, the values for the IC50 (in the data set with Plasmodium falciparum; in the data set with L6; in data set [8]) were above 11.8 µM, above 211 µM and 22.8 µM, respectively. For the same compound, the result in the data set on Mus musculus [10] was inactive. This compound also registered a Survival in the data set with Mus musculus [9] of 24.75 days.

Take `CONC(=N)c1ccc(-c2ccc(-c3ccc(C(=N)NOC)cc3)cc2)cc1`: the IC50 with Plasmodium falciparum is 0.371 µM; in the data set on L6, 118 µM; in data set [8] it was 13.8 µM. For the same compound, the result in the data set on Mus musculus [10] was inactive.

Consider `CO/N=C(\N)c1ccc(-c2ccc(-c3ccc(C(=N)NOC)cc3)cc2)o1`, for which, in the data set on Mus musculus [5], the Survival was found to be 6.25 days. Moreover, the values for the IC50 (with Plasmodium falciparum; in the data set on L6; in data set [8]) were 1.6 µM, above 205 µM and 24 µM, respectively. The outcome in the data set with Mus musculus [7] was inactive.

Consider `N=C(N)c1ccc(-c2ccc(-c3ccc(C(=N)N)o3)cc2)cc1`, for which the figures for the IC50 (with Plasmodium falciparum; in the data set with L6; in data set [8]) were 0.001 µM, 56.1 µM and 0.005 µM, respectively. The outcome with Mus musculus [3] was inactive. This compound also yielded a Survival in the data set on Mus musculus [4] of 21.25 days.

As to `N=C(NO)c1ccc(-c2ccc(-c3ccc(/C(N)=N\O)cc3)cc2C(F)(F)F)cc1`, in the data set on Mus musculus [5], the Survival was determined as 9 days. Besides, the concentration for half-maximal inhibition (IC50) was 3.1 µM in the data set on Plasmodium falciparum, 13.3 µM with L6 and 29.9 µM in data set [8]. Moreover, the result in the data set with Mus musculus [7] was inactive.

Consider `N=C(N)c1ccc(-c2cnc(-c3ccc(C(=N)N)cc3)nc2)cc1`, for which the outcome in the data set on Mus musculus [1] was inactive. Besides, inhibition with Plasmodium falciparum was half-maximal at 0.0005 µM (IC50). In the data set on Mus musculus [2], the Survival turned out to be 23.5 days.

`N=C(N)c1ccc(-c2ccc(-c3ccc(C(=N)N)o3)cn2)cc1`: the IC50 in the data set on Plasmodium falciparum came to 0.01 µM; in the data set with L6, 30.9 µM; in data set [8], 0.002 µM. The Survival was above 41.75 days in the data set on Mus musculus [2] and above 53.5 days in the data set with Mus musculus [4].

With `CON=C(N)c1ccc(-c2ccc(-c3ccc(C(N)=NOC)cc3)cc2)cc1`, the half-life in data set [6] was above 1.5 h. This compound also gave a Survival in the data set on Mus musculus [9] of 20.75 days.

`CO/N=C(/N)c1ccc(-c2ccc(-c3ccc(C(=N)NOC)cc3)nc2)cc1` showed a Survival in the data set with Mus musculus [5] above 42.75 days. The IC50 in the data set with Plasmodium falciparum was 3.2 µM; in the data set on L6 it was above 166 µM; in [8] it was 34.7 µM. In data set [6], this compound gave a half-life of 0.917 h. Besides, in the data set on Mus musculus [7], the result was inactive.

The compound `CONC(=N)c1ccc(-c2cnc(-c3ccc(C(=N)NOC)cc3)nc2)cc1` came in with a Survival in the data set with Mus musculus [5] of 12.5 days. In addition, the IC50 in the data set with Plasmodium falciparum was 5.7 µM; with L6, above 177 µM; in data set [8], 49 µM. In [6], this compound registered a half-life above 1.5 h. The result with Mus musculus [7] was inactive.

On to `N=C(N)c1ccc(OCCCCCOc2ccc(C(=N)N)cc2)cc1` [PENTAMIDINE], for which, in the data set on Mus musculus [3], the result was inactive. In addition, the Survival with Mus musculus [4] is above 42.75 days.
